The text below walks through data of ChEMBL document CHEMBL4020727, “Synthesis and biological evaluation of largazole zinc-binding group analogs” (Bioorg Med Chem, 2017).

Test [1] deals with Histone deacetylase 3/Nuclear receptor corepressor 2 (HDAC3/NCoR2) (Homo sapiens, UniProt O15379). The experiment in a line: Inhibition of full length human C-terminal His-tagged HDAC3/N-terminal GST-tagged NCOR2 (395 to 489 residues) expressed in baculovirus infected Sf9 insect cells using BPS HDAC substrate 3 after 30 mins by fluorescence assay. An outline of the steps: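 Run by a contract lab. Compound incubated with HDAC enzyme, substrate, bovine serum albumin and HDAC buffer in duplicate for 30 min at 37 °C. Activity taken as (F−Fb)/(Ft−Fb) against blank and solvent control wells; IC50 from curve fitting.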

Test [2] deals with HCT-116. The test can be described thus: Cytotoxicity against human HCT116 cells assessed as reduction in cell viability after 48 hrs by MTT assay. Format: functional, cell-based. The conditions noted are these: HCT-116, 48 h. An outline of the steps: (§1)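 Cells grown in DMEM with 10% FBS, 37 °C, 5% CO2; 1 × 10^4 cells per well plated and left 24 h, then exposed to a range of compound concentrations or vehicle (1% EtOH) for 48 h. Viability read by MTT.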

Test [3] addresses Histone deacetylase 1 (Homo sapiens, UniProt Q13547). The experiment in a line: Inhibition of recombinant full length C-terminal His/FLAG-tagged human HDAC1 expressed in baculovirus infected Sf9 insect cells using BPS HDAC substrate 3 after 30 mins by fluorescence assay. In short, it runs like this: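 Run by a contract lab. Compound incubated with HDAC enzyme, HDAC substrate, BSA and HDAC buffer, in duplicate, at 37 °C for 30 min. Quenched with HDAC developer, then 15 min at room temperature. Percent activity = (F−Fb)/(Ft−Fb), using blank and solvent-control wells. IC50 from curve fitting.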

The species named for test [4] is Homo sapiens. The test can be described thus: Inhibition of class 1 HDAC in human MDA-MB-231 cells assessed as hyperacetylation of histone H3 (Lys9/14) measured at 8 hrs post treatment by immunoblot analysis. Type of test: cell-based. In short, it runs like this: (§2)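 Cells in DMEM/10% FBS; 4 × 10^5 cells seeded in 60-mm dishes overnight, then treated for 8 h with 0–10 μM (final) compound or vehicle (1% EtOH). Whole-cell lysates loaded at equal protein (BCA), run on SDS-PAGE, blotted to PVDF and probed with anti-acetyl histone H3 (Lys9/14); β-actin also probed. Chemiluminescent detection.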

Test [5] deals with MDA-MB-231. The experiment in a line: Cytotoxicity against human MDA-MB-231 cells assessed as reduction in cell viability after 48 hrs by MTT assay. Type of test: functional, cell-based. As to conditions: MDA-MB-231, 48 h. In short, it runs like this: as §1
Test [6] is filed under the species Homo sapiens. The test can be described thus: Inhibition of class 1 HDAC in human HCT116 cells assessed as hyperacetylation of histone H3 (Lys9/14) measured at 8 hrs post treatment by immunoblot analysis. Format: cell-based. An outline of the steps: as §2

Histone deacetylase 1, sequence (Q13547 whole entry): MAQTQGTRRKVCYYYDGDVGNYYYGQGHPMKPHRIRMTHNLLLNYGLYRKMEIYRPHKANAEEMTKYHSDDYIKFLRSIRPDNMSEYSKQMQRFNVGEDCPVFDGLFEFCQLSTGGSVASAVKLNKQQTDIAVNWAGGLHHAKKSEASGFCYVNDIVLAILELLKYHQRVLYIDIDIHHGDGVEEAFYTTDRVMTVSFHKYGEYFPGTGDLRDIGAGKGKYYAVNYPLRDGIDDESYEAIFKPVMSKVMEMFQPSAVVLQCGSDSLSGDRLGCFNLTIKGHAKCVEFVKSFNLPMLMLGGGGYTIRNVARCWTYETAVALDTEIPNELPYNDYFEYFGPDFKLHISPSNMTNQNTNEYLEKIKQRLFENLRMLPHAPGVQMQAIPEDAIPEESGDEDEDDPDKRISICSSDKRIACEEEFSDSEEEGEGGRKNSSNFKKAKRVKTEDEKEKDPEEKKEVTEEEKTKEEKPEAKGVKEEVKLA
Histone deacetylase 3/Nuclear receptor corepressor 2 (HDAC3/NCoR2), sequence (O15379 whole entry, the tested form may be a part): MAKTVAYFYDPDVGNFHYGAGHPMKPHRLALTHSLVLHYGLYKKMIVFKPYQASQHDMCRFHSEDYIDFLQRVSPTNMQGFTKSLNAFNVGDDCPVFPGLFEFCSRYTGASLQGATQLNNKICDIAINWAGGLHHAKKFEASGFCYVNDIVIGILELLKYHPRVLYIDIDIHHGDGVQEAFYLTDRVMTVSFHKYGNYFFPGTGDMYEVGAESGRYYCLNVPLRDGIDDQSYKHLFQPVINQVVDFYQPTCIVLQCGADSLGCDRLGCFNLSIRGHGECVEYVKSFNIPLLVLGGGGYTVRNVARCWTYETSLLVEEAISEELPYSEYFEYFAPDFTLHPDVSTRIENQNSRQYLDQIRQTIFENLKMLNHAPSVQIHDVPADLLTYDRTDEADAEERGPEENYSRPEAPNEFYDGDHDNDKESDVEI
Histone deacetylase 3/Nuclear receptor corepressor 2 (HDAC3/NCoR2), sequence (Q9Y618 whole entry, further chain, the tested form may be a part): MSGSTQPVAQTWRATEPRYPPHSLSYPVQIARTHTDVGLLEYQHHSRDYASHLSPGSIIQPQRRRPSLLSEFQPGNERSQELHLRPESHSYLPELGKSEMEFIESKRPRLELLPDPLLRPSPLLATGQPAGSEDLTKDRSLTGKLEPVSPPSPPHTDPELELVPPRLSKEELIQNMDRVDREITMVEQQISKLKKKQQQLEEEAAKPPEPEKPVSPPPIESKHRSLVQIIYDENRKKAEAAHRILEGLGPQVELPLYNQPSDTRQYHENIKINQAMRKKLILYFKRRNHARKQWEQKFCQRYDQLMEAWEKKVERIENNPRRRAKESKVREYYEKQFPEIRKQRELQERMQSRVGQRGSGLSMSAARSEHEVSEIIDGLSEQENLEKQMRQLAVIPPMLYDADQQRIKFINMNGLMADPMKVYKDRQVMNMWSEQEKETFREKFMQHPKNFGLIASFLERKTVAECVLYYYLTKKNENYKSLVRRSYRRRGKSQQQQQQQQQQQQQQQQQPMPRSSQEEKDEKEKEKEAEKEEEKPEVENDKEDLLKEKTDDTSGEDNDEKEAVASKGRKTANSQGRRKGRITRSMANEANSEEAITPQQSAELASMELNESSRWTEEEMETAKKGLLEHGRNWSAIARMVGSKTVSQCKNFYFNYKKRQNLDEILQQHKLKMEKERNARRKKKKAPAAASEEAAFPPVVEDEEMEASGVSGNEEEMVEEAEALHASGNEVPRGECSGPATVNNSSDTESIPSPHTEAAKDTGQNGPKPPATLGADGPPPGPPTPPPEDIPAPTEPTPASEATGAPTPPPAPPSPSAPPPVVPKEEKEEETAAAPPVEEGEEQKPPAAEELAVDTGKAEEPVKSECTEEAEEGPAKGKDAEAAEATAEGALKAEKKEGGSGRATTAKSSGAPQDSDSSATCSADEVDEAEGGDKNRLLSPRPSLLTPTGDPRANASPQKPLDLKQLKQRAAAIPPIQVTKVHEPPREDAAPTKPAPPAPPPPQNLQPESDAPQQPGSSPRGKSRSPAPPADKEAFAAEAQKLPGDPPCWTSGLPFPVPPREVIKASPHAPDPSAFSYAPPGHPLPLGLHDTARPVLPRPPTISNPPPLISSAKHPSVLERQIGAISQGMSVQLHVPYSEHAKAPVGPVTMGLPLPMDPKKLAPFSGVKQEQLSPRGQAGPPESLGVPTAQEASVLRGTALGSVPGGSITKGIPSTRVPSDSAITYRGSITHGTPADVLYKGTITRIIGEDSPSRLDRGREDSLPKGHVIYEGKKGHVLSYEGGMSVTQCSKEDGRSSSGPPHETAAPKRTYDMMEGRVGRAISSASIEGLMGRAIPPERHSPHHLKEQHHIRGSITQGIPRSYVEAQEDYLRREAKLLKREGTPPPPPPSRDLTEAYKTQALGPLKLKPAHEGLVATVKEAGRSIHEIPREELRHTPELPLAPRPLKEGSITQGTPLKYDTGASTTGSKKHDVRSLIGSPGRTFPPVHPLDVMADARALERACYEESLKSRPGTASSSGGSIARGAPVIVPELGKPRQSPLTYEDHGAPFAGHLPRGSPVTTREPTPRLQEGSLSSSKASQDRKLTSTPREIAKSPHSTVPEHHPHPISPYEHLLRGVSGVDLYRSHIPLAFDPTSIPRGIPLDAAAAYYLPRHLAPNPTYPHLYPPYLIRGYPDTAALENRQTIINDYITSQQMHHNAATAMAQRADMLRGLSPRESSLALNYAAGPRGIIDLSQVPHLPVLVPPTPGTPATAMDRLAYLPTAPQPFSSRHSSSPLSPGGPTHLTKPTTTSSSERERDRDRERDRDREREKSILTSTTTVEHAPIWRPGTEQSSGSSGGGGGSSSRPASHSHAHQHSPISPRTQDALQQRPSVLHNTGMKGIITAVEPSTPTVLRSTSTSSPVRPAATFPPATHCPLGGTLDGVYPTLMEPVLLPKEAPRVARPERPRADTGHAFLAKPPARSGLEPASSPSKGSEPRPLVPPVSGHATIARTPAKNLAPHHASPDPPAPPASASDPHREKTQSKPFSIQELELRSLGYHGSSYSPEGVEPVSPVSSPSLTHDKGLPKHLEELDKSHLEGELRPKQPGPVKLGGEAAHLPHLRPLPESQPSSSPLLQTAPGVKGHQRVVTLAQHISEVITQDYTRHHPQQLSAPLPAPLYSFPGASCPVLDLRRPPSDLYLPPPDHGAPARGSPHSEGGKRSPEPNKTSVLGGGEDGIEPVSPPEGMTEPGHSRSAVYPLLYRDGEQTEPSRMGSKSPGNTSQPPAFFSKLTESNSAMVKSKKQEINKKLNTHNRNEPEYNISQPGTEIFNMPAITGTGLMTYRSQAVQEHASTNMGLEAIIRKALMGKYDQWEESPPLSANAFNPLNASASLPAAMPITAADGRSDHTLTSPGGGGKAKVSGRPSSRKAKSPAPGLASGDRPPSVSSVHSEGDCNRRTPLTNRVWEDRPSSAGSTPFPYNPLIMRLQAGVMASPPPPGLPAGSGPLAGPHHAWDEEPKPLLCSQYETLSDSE

In the case of `CC(C)[C@@H]1NC(=O)[C@]2(C)CSC(=N2)c2csc(n2)CNC(=O)C[C@@H](/C=C/CCC(=O)NO)OC1=O`, the IC50 in test [1] came to 29 nM; in test [2] it was 3300 nM; in test [3] it was 26 nM; in test [5] it was 497 nM. Also, the inhibition result in test [4] and in test [6] was “Dose-dependent effect” throughout.
Consider `CC(C)[C@@H]1NC(=O)[C@]2(C)CSC(=N2)c2csc(n2)CNC(=O)C[C@@H](/C=C/CCSCCS)OC1=O`, for which the IC50 stood at 43 nM in test [1], 1500 nM in test [2], 40 nM in test [3] and 480 nM in test [5]. In addition, the inhibition entry in test [4] and in test [6] was “Dose-dependent effect” throughout.
